Measurements reported in ChEMBL document CHEMBL5154683, “A 5-FU Precursor Designed to Evade Anabolic and Catabolic Drug Pathways and Activated by Pd Chemistry In Vitro and In Vivo” (J Med Chem, 2022).
The source made the active and inactive calls. The rule behind the calls is not given here.

Key:
[1] = Prodrug conversion in human liver S9 fraction assessed as DH5FU metabolite formation at 1.6 mM incubated for 1 hr in presence of NADPH by 19F-NMR based analysis; format: ADME, subcellular; conditions: s9, 1 h, 1600 µM
How it was run: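 Compound added as 150 mM stock in DMSO-d₆, preincubated 5 min at 37 °C with enzyme mixture, then NADPH added (1 mM) and incubated 1 h at 37 °C, 600 rpm; controls without NADPH and without enzymes. Stopped with EtOAc, dried under N₂, redissolved in DMSO-d₆, DH5FU detected by ¹⁹F NMR vs authentic sample.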

[2] = Plasma protein binding in rat assessed as compound recovery at 5 uM; format: ADME, cell-free; conditions: read-out: Drug recovery
How it was run: (§1)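 Binding of compound at 5 μM measured in rat and human plasma, with compound recovery determined; n = 3.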

[3] = Plasma protein binding in human assessed as compound recovery at 5 uM; format: ADME, cell-free; conditions: read-out: Drug recovery; how it was run: as §1
[4] = Mean residence time in female Wistar Han rat at 1000 mg/kg, po administered as single dose measured upto 24 hrs; format: ADME, organism-based; conditions: in vivo
How it was run: (§2)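 Single oral dose 1000 mg/kg in male and female rats, dosing volume 10 mL/kg (n = 6); animals observed 14 days with clinical checks, functional/neurobehavioral tests and body weight, necropsy on d15; exposure parameters from the toxicokinetic arm of this study.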

[5] = Toxicity in BALB/c nude mouse xenografted with human HCT-116 cells assessed as change in body weight at 75 to 150 mg/kg, po administered via oral gavage measured daily for 7 days; format: organism-based; conditions: in vivo, 168 h, dose 75-150 mg/kg, time 7 day
How it was run: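 Female BALB/c nude mice, 6–7 weeks, inoculated s.c. with 5 × 10⁵ HCT116 cells in 1:1 Matrigel/PBS; at 200–300 mm³ randomized; Pd resins (2 mg in 50 μL) injected intratumorally (groups 1–3), then oral gavage daily for 7 days with 150 or 75 mg/kg or vehicle; untreated group. Body weight daily, clinical signs twice daily.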

[6] = Tmax in male Wistar Han rat at 10 mg/kg, po administered as single dose measured upto 24 hrs; format: ADME, organism-based; conditions: in vivo
How it was run: (§3)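 Male jugular-vein-cannulated Wistar Han rats, 263–319 g, single dose. IV: 1 mg/kg as 2 mL/kg of 0.5 mg/mL in 5% DMSO/95% HPCD (20% w/v), not fasted. PO: 10 mg/kg as 5 mL/kg of 2 mg/mL suspension in 5% DMSO/95% tween 80/HPCD vehicle, fasted overnight. Serial cannula blood sampling 0.083/0.25–24 h (n = 3/route); parent quantified by QToF against calibration curve.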

[7] = AUC (0 to infinity) in female Wistar Han rat at 1000 mg/kg, po administered as single dose measured upto 24 hrs; format: ADME, organism-based; design: time < 24 hrs, dose 1000 mg/kg, route po; conditions: in vivo; how it was run: as §2
BXPC-3 = assay: Antiproliferative activity against human BxPC-3 cells assessed as reduction in cell viability measured after 5 days by PrestoBlue reagent based assay; format: functional; conditions: BXPC-3, 120 h
How it was run: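 Cells in 10% FBS, 2 mM L-glutamine media at 37 °C, 5% CO₂ (HCT116 in McCoy's 5A, BxPC-3 in RPMI). Seeded at 3000 (HCT116) or 2500 (BxPC-3) cells/well and grown 48 h. Medium then replaced with drug-containing medium, 0.1% DMSO, for 5 d. PrestoBlue 10% v/v added for 1 h, fluorescence read ex 540/em 590 nm. Normalised to DMSO-only wells; sigmoidal variable-slope fit; n = 3.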

[8] = Metabolic stability in human hepatocytes assessed as half life at 1 uM by LC-MS/MS analysis; format: ADME, cell-based, Hepatocyte
How it was run: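 Suspended hepatocytes (0.5 × 10⁶ cells/mL) in Williams E medium with 2 mM L-glutamine and 25 mM HEPES at 37 °C, compound added with 0.25% v/v DMSO after preincubation; aliquots quenched into methanol with internal standard at time points, centrifuged, supernatant analyzed by LC-MS/MS; two control compounds included.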

Albumin = Albumin (Homo sapiens, UniProt P02768); assay: Binding affinity to human plasma albumin; format: ADME, cell-free
Albumin, sequence (P02768 whole entry): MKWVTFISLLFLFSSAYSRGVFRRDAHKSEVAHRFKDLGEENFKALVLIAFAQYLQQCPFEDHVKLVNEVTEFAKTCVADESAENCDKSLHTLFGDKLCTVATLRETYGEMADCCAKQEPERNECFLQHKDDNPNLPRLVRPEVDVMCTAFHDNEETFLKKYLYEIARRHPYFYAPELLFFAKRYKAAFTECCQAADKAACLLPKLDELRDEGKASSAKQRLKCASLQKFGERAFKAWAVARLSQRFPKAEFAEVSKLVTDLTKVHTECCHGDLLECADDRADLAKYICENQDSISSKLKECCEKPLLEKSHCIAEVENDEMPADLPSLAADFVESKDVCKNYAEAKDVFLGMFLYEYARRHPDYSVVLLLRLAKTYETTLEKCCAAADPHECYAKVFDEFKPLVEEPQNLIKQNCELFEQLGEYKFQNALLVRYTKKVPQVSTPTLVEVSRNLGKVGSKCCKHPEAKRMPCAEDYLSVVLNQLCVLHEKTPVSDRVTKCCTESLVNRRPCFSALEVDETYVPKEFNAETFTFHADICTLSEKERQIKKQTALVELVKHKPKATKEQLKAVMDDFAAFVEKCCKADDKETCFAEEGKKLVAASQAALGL

HCT-116 = assay: Antiproliferative activity against human HCT-116 cells assessed as increase in cytotoxicity at 1 uM incubated for 5 days in presence of Pd-resin by PrestoBlue dye based assay; format: functional, cell-based; conditions: time 5.0 day
[9] = Toxicity in female Wistar Han rat assessed as mortality at 1000 mg/kg, po administered as single dose measured over 14 days; format: organism-based; conditions: in vivo, 336 h, time > 14 day
How it was run: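 Single oral dose of 1000 mg/kg at 10 mL/kg to male and female rats (n = 6), then 14 d observation. Morbidity and mortality checked twice daily. Clinical signs recorded predose, twice on dosing day, then daily. FOB on d1, d7 or d14. Body weight on d1, 2, 5, 8, 11 and 14. Gross necropsy on d15.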

[10] = Drug metabolism in BALB/c mouse bearing HCT-116 tumor assessed as release of 5-FU in plasma at 75 to 150 mg/kg, po administered for 7 days; format: ADME, organism-based; conditions: in vivo, 168 h, dose 75-150 mg/kg, time 7 day
How it was run: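 Same HCT116-bearing BALB/c nude mice with intratumoral Pd resins and 7-day oral dosing at 75 or 150 mg/kg; blood collected by microsampling on day 7, 2 h after administration, plasma frozen at –20 °C for analysis.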

[11] = Apparent permeability across apical to basolateral side in human Caco-2 cells assessed as drug recovery at 10 uM measured after 120 mins by LC-MS/MS analysis; format: ADME, cell-based; conditions: read-out: Drug recovery
How it was run: (§4)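 Caco-2 cells (P40-60) seeded at 1 × 10⁵ cells/cm² on Transwells, used on day 20; rinsed and equilibrated 40 min in HBSS pH 7.4. Compound at 10 μM in HBSS, 1% v/v DMSO, added apically (A–B) or basolaterally (B–A); 120 min at 37 °C, 5% CO₂. Lucifer yellow monitored monolayer integrity; LC-MS/MS with eight-point calibration; recovery from C₀ and both compartments.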

[12] = Prodrug conversion in PBS buffer assessed as mono-depropargylated intermediate formation by measuring retention time at 100 uM in presence of Pd-resin measured upto 1 hr by UPLC analysis; format: ADME
How it was run: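 Prodrug (100 μM in PBS, pH 7.4) shaken at 1200 rpm, 37 °C with 1 mg/mL Pd resins (30 μm). Sampled at 10, 20, 40 min, 1, 3, 6, 24 and 48 h; analyzed by reverse-phase UPLC (C18, 60 °C, UV 254 nm), products identified by retention time against authentic standards.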

[13] = AUC (0 to infinity) in male Wistar Han rat at 1 mg/kg, iv administered as single dose measured upto 24 hrs; format: ADME, organism-based; design: time < 24 hrs, dose 1 mg/kg, route iv; conditions: in vivo; how it was run: as §3
[14] = Efflux ratio of apparent permeability across basolateral to apical side over apical to basolateral side in human Caco2 cells at 10 uM measured after 120 mins by LC-MS/MS analysis; format: ADME, cell-based; conditions: Caco-2; how it was run: as §4
[15] = Mean residence time in male Wistar Han rat at 1 mg/kg, iv administered as single dose measured upto 24 hrs; format: ADME, organism-based; conditions: in vivo; how it was run: as §3
[16] = Oral bioavailability in Wistar Han rat at 10 mg/kg administered as single dose measured upto 24 hrs; format: ADME, organism-based; conditions: in vivo; how it was run: as §3

For C#CCOc1ncc(F)c(OCC#C)n1, the Drug metabolism [1] was “Metabolite_Notdetected”, the recovery at 5 µM [2] was 94.8% and the recovery at 5 µM [3] was 95.7%. The MRT [4] was 13.4 h, the Activity [5] was “Non-Toxic” and the Tmax [6] was 0.25 h. For the same compound, the AUC(0-inf) [7] was 1470 µg·h/mL, the EC50 (BXPC-3) was > 100 µM and the half-life at 1 µM [8] was 5.37 h. For the same compound, the Activity (Albumin) was 10%, the Activity (HCT-116) was “Active” and the Activity [9] was “Non-Toxic”. For the same compound, the Drug metabolism [10] was “Metabolite_Detected”, the recovery at 2 h, 10 µM [11] was 79.2% and the Retention_time [12] was 0.98 min. The AUC(0-inf) [13] was 0.33 µg·h/mL, the efflux ratio at 2 h, 10 µM [14] was 1.38 and the MRT [15] was 0.569 h. The F [16] was 187%.
